System: MS2 coat protein
Assay: apparent Kd, MS2 coat protein; higher = weaker binding; RNA-MaP array; FMN 200 µM where present
Summary of the method: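 Each design was made on Illumina sequencing-chip clusters by stalled E. coli RNA polymerase and titrated with SNAP-549-labelled MS2 coat protein from 0.7 or 1.5 nM, doubling to 3 µM, in the absence and then the presence of constant ligand. The buffer was 100 mM Tris-HCl pH 7.5, 80 mM KCl, 4 mM MgCl2, BSA, DTT, yeast tRNA and Tween-20. The apparent Kd is the median of filtered per-cluster fits of binding curves, with green signal normalised to red-channel RNA signal and control-cluster median Fmax.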

[1] = designed as: ON switch for flavin mononucleotide, no ligand
[2] = ligand present: flavin mononucleotide, designed as: ON switch for flavin mononucleotide
[3] = designed as: OFF switch for flavin mononucleotide, no ligand
[4] = ligand present: flavin mononucleotide, designed as: OFF switch for flavin mononucleotide

Row | Sequence | apparent Kd [1] [nM] | apparent Kd [2] [nM] | apparent Kd [3] [nM] | apparent Kd [4] [nM]
1 | AAUUGGAUCCAGAAGGCAUGGACGACCCGUCACAUUAACAUGAGGAUCACCCAUGUCAAAAGACAUGAGGAUAUGGAUCCUAAA | 752 | 31.8 | – | –
2 | CCUAUACAUGAGGAUCACCCAUGUCAGGAUAUGGACAGCUACGUCAUAGGACGUAGCACCAGAAGGGACUGGCA | – | – | 50.1 | 130
3 | UUGGACGUCGUAGGAUAUGUAGGAUAUUCCUACAUGAGGAUCACCCAUGUUGACAUGGAAGAAGGACAGAAGGACGUUGUCCAU | 404 | 5.74 | – | –
4 | UCGAGUCAUGAGAAGGACUGAUGUUACAUGAGGAUCACCCAUGUCAUGGGUAGGAUAUCAUUGACACGGCUGUACCUCUCUUAC | 196 | 47.7 | – | –
5 | UAAAAGACUAGCAUGGUAACCUUCACAUGAGGAUCACCCAUGUAGGAUAUGAGCAGAAAAUCUGCUCAGAAGGACAUGCUAGUC | – | – | 3.31 | 3.67
6 | UUAAUCAUGUAGAAGGACGGAUAUUAAGAGUACGUAGGAUAUACAGCAGACAUGAGGAUCACCCAUGUGAACAUGGUACAUAGG | – | – | 180 | 55
7 | GUAGCAUACCGAGGAUAUUCAGGGCGUGGAUAUACAUGAGGAUCACCCAUGUGGCGGAAGCCUAGGGAGAAGGCGGAAUGCUAC | 21.3 | 16.8 | – | –
8 | CCUCUGUAAGGAUAUACGGAGACCACUGGAAUCAGUGGAAAGUAGAAGGUACAUGAGGAUCACCCAUGUGAGAA | – | – | 86.6 | 151
9 | CCUAAGGAGACAGGAUAUAGUGUGGUGGCCGGGCUCCCACGGCGAGCGGCACUAGAAGGGUCACUACAUGAGGAUCACCCAUGU | 30.3 | 15.6 | – | –
10 | AGGGAUAAAGGAUAUACAUGAGGAUCACCCAUGUUGAGGAAGGUUAGAGGUGGCGAUAGUAGAAGGUUAGGUAG | – | – | 89.2 | 54.7
11 | GCACUGGAUGUAGGAUAUCAGGACGAUAAGUCCUGAGAAGGACAUGAGGAUCACCCAUGUAACUCAAACCAGUGCUAUAAUAUA | – | – | 16.2 | 27.2
12 | GGAAUACAUGAGGAUCACCCAUGUAAGGAUAUGCUGAUUAAUUAAUUAUAAUUAUGCAGCAGAAGGUACAAAGG | – | – | 85.9 | 104
13 | UAUAUGUCAGGAUAUCGAUUGGAGCGGAAUUUAGCUUUGGUCGAGAAGGGACAUGAGGAUCACCCAUGUUCAAC | – | – | 19.8 | 37.8
14 | UUGCUACAUGAGGAUCACCCAUGUCAGGAUAUUGUGUAUAGCGUGGAAGCUCUGUCGAUAAGAAGGGACUGUCU | – | – | 25.6 | 23.3
15 | UGAAAUCAUGUAGGAUAUGCAUGGCGAAGCUACGCAGAAGGACAUGAGGAUCACCCAUGUUCUAGCUACCGAGUUCGGUGGCAA | – | – | 21.3 | 127
16 | AGAUGGUAGAGAGGAUAUCAUGUGCUGACAUGAGGAUCACCCAUGUAGGGACGUCGGUCCAAUUAUGAGAAGGCUCUACCAUCU | 85.6 | 55.9 | – | –
17 | GUCGGAAACGACAAAGUAGCAUAGGAGGAUAUUCAUCCUCACAUGAGGAUCACCCAUGUAAAUUGGGAGAAGGCCUAUGCUACA | 515 | 301 | – | –
18 | GUUGCUUAUGAGAAGGCGAUCAUGAAACAUGAUCGAGGAUAUCAUGUAAACAUGAGGAUCACCCAUGUAUGGGUAUUAUGCAGC | 320 | 69.3 | – | –
19 | UGUUGUAUUACAGGAUAUCUAGUUUUUUUAUUUAGAGAAGGGUAUUCACAUGAGGAUCACCCAUGUAUAUACGAGGAAGUUGUG | 46.6 | 56.1 | – | –
20 | UAAAUUAUCAAGAAGGCUAACAUGAGGAUCACCCAUGUUGUACAUGGAUAUAGAGGAUAUUGCUAAUAAUUAUUUAUCAUAAUU | – | – | 15.3 | 14.8
21 | GGGAGACAUGAGGAUCACCCAUGUGAAAACGUGGCAGGAUAUCCAUGGAAACCAUACUGUGGAGAAGGGCCUUGUC | 77.9 | 40.5 | – | –
22 | UUAUUAGCAGGAUAUAUCCGGGAUCACAUGAGGAUCACCCAUGUGACCGCUUGAGAUCCUAUAGAAGGGCUUUAUU | – | – | 30.6 | 56.3
23 | UGUCACCGUGCAGGAUAUGCCUGCACGUCGCGGGCAGAAGGGCACAUGAGGAUCACCCAUGUAGAGCUGGGCUCGUCAAGGGAG | – | – | 9.05 | 9.85
24 | CCUCUACAUGAGGAUCACCCAUGUGAGGAUAUCAAAGCCAGAGCGGAUCUCUGGUCCAUGAGAAGGUGCAUGGU | – | – | 20.4 | 89.6
25 | ACAUGAGGAUCACCCAUGUAUUACAUGGUUAAGUUUAUUAACAGAAGGCGAAAUUACCACUUGAUCGAGGAUAUGUAUUCAAUU | – | – | 45 | 40.3
26 | UUUUAGUCAGGAUAUACAUGAGGAUCACCCAUGUAAAAUUUUAAUUUAAUUUUAAGGUGUAGAAGGGACAAUUC | – | – | 48 | 38.6
27 | CUUUCGUGAGGAUAUGUGGCUUCAAUCGUGAGAUCGAGGCUACAGAAGGCACAUGAGGAUCACCCAUGUUCCUC | – | – | 37.9 | 388
28 | AAAAGGUCAGGAUAUCGGCGCGGUUGGGAGGCAGGUCCGCGCGAGAAGGGACAUGAGGAUCACCCAUGUUAAAA | – | – | 29.2 | 32.4

Row | Sequence | apparent Kd [1] [nM] | apparent Kd [2] [nM] | apparent Kd [3] [nM] | apparent Kd [4] [nM]
29 | AAACACAAACAUGAGGAUCACCCAUGUUAUGAAAAUAUUGGGAGAAGGGCGAUUGCAAAGCAAUCGCAGGAUAUUCGUAUUGUG | 34.4 | 12.2 | – | –
30 | UGUCGGAGGAGAGGAUAUUACAUGAGGAUCACCCAUGUAUGAACCAAUAGCUGGAAACAGCAAUGUAAGAAGGCUGCUCCGACA | – | – | 8.17 | 81.4
31 | UUGGACGUCGUAGGAUAUGUAGGAUAUUCCUACAUGAGGAUCACCCAUGUUGUCAUGGAAGAAGGACAGAAGGACGAUGUCCAU | 328 | 4.9 | – | –
32 | AGCUAGUCAGGAUAUACGCAAACGAACGAAGCAGUGAAGGGACAUGAGGAUCACCCAUGUAGAAGGGACUAGCA | – | – | 24.5 | 140
33 | AGAUACUACGAGAAGGACAUGAGGAUCACCCAUGUAACCUGUAUCAGGAAUGUAGGAUAUCGUAGUAUCAGGAUCGUGAGAUCA | – | – | 6.79 | 7.82
34 | GUCGUACAAGGAUAUACGGUGAGCUGUGAGUUAUCUGGGACACAUGAGGAUCACCCAUGUAGAAGGUGUCGACA | – | – | 310 | 470
35 | AUAUAUAUUAGAGGAUAUGUGUUCAUGUUACAUGAGGAUCACCCAUGUUUAGGUUGAUUUAUCUUACAGAAGGCUAUACAAUCA | – | – | 71.5 | 76
36 | CGCACUGUACAUGAGGAUCACCCAUGUUAAUAUGAGGUAGUCAGAAGGCAUUGUUUGAGAUAUUAUGAGGAUAUGAUUAGUGCG | 110 | 28.9 | – | –
37 | UGUUGUAUUACAGGAUAUCUAUUAGUUUUAUAUAGAGAAGGGUAUUCACAUGAGGAUCACCCAUGUAUAUACGAGGAAGUUGUG | 43.4 | 45.5 | – | –
38 | GCCAUCGCAUGAGGAUAUGGACAGGUUUCCUGUCCAGAAGGCAUGUCAUAAGACAUGAGGAUCACCCAUGUAGUUAAGAUGGCA | 908 | 45.9 | – | –
39 | CUUUUGUGAGGAUAUUUGUAGUAAAUAAAUAAAAUUACUACUGAGAAGGCACAUGAGGAUCACCCAUGUUCCUC | – | – | 24.3 | 156
40 | AUGCUAUACGAAGGAUAUGGUUACAUGAGGAUCACCCAUGUUAUGAUUGGUUACUUGUUUAGUUUCCAGAAGGUCGUAUAGCUA | – | – | 58.1 | 232
41 | GAAAACCAAGGAUAUACAUGAGGAUCACCCAUGUAGGUUGGGACGCCAUAAAGGCGAUGUAGAAGGUGGGAAAA | – | – | 21.9 | 33.6
42 | UGUCGGAGCAGAGGAUAUUACAUGAGGAUCACCCAUGUAUGAACCAAUAGCUGGAAACAUCAAUGUAAGAAGGCUGCUCCGACA | – | – | 10.2 | 72.5
43 | UCGCUGCGAGGAUAUACAUGAGGAUCACCCAUGUGCGGGUCCGGGUCUUCGUCCAUUAGUAGAAGGCGCAGUGA | – | – | 122 | 212
44 | GAGAAGUCAGGAUAUGCAUGGCGGGACUUGCGUCGUGGCGUGCAGAAGGGACAUGAGGAUCACCCAUGUAAAGC | – | – | 45.4 | 39.5
45 | AAACAUGUCCGAGGAUAUCUGGAAACACUUUCAAGAGAAGGCGGACAUGAGGAUCACCCAUGUCUCUCCUCAUCAAAUCCAAGU | – | – | 6.53 | 30.2
46 | AUACCACGAGGAUAUCGUCUAUUUCACAUGAGGAUCACCCAUGUUAUCCUUGUUUCGUUUCGAGAAGGCGUGUUUU | – | – | 47.5 | 110
47 | GGUUGUCAUCGUCAUCCUUUCCGUACAUGAGGAUCACCCAUGUAGGAUAUGCUGCUCUCGGUGUGGCAGAAGGGCGUGUGUCUU | – | – | 17 | 18.7
48 | GCGUCAGAAUUAAUUGUGACAGACAGAAGGCAAUAGUAUGUGACCGACAUGAGGAUCACCCAUGUUGAGGAUAUGUAUUGACGC | – | – | 5.26 | 6.53
49 | AGUACUACAGGAUAUACAUGGGUGAUCCUCAUGUCCCUUCUACAUGAGGAUCACCCAUGUAGAAGGGUAGUACA | – | – | 15.1 | 11.3
50 | AAAAGAUGAGGAUAUAUAUGGAAUCCAAGGCAUGUGCUCUCACAUGAGGAUCACCCAUGUAGAAGGCAUCUGCC | – | – | 10.1 | 13
51 | ACGUUUAAUACAGGAUAUGUUCUUAUACUAUACAUUGCUUAUUACUUAAUUACAGAAGGGUAUAACAUGAGGAUCACCCAUGUA | 108 | 63.2 | – | –
52 | GAAUACCUAGGAUAUACAUGAGGAUCACCCAUGUCAGUAGACUCGGAAAAGUCUCUCAGUAGAAGGAGGACCAG | – | – | 35.2 | 79.3
53 | UGAUAGAGCCUAGGAUAUUCGGAUCUACUACAAGGAGAAGGAGGUAGUCGGUGACGAACAUGAGGAUCACCCAUGUCGUCCUUC | – | – | 67.8 | 69.9
54 | GUGCCUCAGAACAUGAGGAUCACCCAUGUGCUGCGGGCACCGUAGGAUAUGAUGGUACGCUACCAUCAGAAGGAUGAUGGUACC | 4.83 | 4.92 | – | –
55 | GUCAGCUCGUGAGGAUAUACAUGUGCUGGAUACAGCACUAAAGUUUUCACAUGAGGAUCACCCAUGUAGAAGGCACGAGCUGAU | – | – | 15.3 | 33.9
